Drawing on ChEMBL document CHEMBL1649256, “Comparison of assessment of oxygen consumption, Etest, and CLSI M38-A2 broth microdilution methods for evaluation of the susceptibility of Aspergillus fumigatus to posaconazole” (2009), this text covers MIC for one compound.

The term MIC denotes the smallest concentration in the dilution series that meets the test's criterion for growth inhibition.

Type in all cases: functional
The test system of experiment [1] is Aspergillus fumigatus. Put plainly: Antimicrobial activity against Aspergillus fumigatus isolate 46 by CLSI M38-A2 broth microdilution method. A general note: Broth dilution looks for growth in wells or tubes with falling amounts of substance.
The test system of experiment [2] is Aspergillus fumigatus. As to the kind of experiment: Antimicrobial activity against Aspergillus fumigatus isolate 2 after 24 hrs by Etest. The settings on record: isolate 2, 24 h. Summed up: (§1)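 Posaconazole Etest strips placed on RPMI 1640 agar with 2% glucose, pH 7.0, and run per the strip maker's instructions. Incubation at 35°C, with the MIC read at 24 h and at 48 h.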

Experiment [3] has as its system Aspergillus fumigatus. Put plainly: Antimicrobial activity against Aspergillus fumigatus isolate 10 after 24 hrs by Etest. The settings on record: isolate 10, 24 h. Summed up:
as §1

The subject of experiment [4] is Aspergillus fumigatus. Put plainly: Antimicrobial activity against Aspergillus fumigatus isolate 11 after 24 hrs by Etest. The settings on record: isolate 11, 24 h. Summed up:
as §1

Experiment [5] has as its system Aspergillus fumigatus. Put plainly: Antimicrobial activity against Aspergillus fumigatus isolate 34 after 24 hrs by Etest. The settings on record: isolate 34, 24 h. Summed up:
(§2)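 Posaconazole Etest strips on RPMI 1640 agar with 2% glucose, pH 7.0, run per the strip maker's instructions. Incubated at 35°C. MIC read at 24 h and at 48 h, matching the time in each line.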

For experiment [6], the system named is Aspergillus fumigatus. Put plainly: Antimicrobial activity against Aspergillus fumigatus isolate 38 after 24 hrs by Etest. The settings on record: isolate 38, 24 h. Summed up:
as §2

For experiment [7], the system named is Aspergillus fumigatus. Put plainly: Antimicrobial activity against Aspergillus fumigatus isolate 3 after 48 hrs by Etest. The settings on record: isolate 3, 48 h. Summed up: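 Etest strips on RPMI 1640 agar with 2% glucose, pH 7.0, run per manufacturer's instructions. Incubated at 35°C; MIC read at 48 h.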
The subject of experiment [8] is Aspergillus fumigatus. As to the kind of experiment: Antimicrobial activity against Aspergillus fumigatus isolate 15 after 48 hrs by Etest. The settings on record: isolate 15, 48 h. Summed up: as §1
In experiment [9] the test system is Aspergillus fumigatus. As to the kind of experiment: Antimicrobial activity against Aspergillus fumigatus isolate 16 after 48 hrs by Etest. The settings on record: isolate 16, 48 h. Summed up: as §1
In experiment [10] the test system is Aspergillus fumigatus. Put plainly: Antimicrobial activity against Aspergillus fumigatus isolate 32 after 48 hrs by Etest. The settings on record: isolate 32, 48 h. Summed up:
as §2

Experiment [11] relates to Aspergillus fumigatus. As to the kind of experiment: Antimicrobial activity against Aspergillus fumigatus isolate 33 after 48 hrs by Etest. The settings on record: isolate 33, 48 h. Summed up:
as §2

Experiment [12] deals with Aspergillus fumigatus. As to the kind of experiment: Antimicrobial activity against Aspergillus fumigatus isolate 41 after 48 hrs by Etest. The settings on record: isolate 41, 48 h. Summed up: as §2
Experiment [13] deals with Aspergillus fumigatus. As to the kind of experiment: Antimicrobial activity against Aspergillus fumigatus isolate 6 by oxygen consumption method.
The subject of experiment [14] is Aspergillus fumigatus. Put plainly: Antimicrobial activity against Aspergillus fumigatus isolate 8 by oxygen consumption method.
The test system of experiment [15] is Aspergillus fumigatus. Put plainly: Antimicrobial activity against Aspergillus fumigatus isolate 22 by oxygen consumption method. Summed up:
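Conidial suspension in RPMI 1640 broth, 1.5 ml, with two drug concentrations (0.25 and 2 μg/ml). Tubes agitated 12 h at 37°C in a biological oxygen monitor. Available oxygen monitored continuously and quantified to assign the MIC.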

Experiment [16] concerns Aspergillus fumigatus. Put plainly: Antimicrobial activity against Aspergillus fumigatus isolate 36 by oxygen consumption method. Summed up:
(§3)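 Conidial suspension in RPMI 1640 broth, tested at two posaconazole levels (0.25 and 2 μg/ml). Agitated for 12 h at 37°C in a biological oxygen monitor. MIC derived from continuous monitoring and quantification of the available oxygen.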

For experiment [17], the system named is Aspergillus fumigatus. Put plainly: Antimicrobial activity against Aspergillus fumigatus isolate 38 by oxygen consumption method. Summed up: as §3
For experiment [18], the system named is Aspergillus fumigatus. As to the kind of experiment: Antimicrobial activity against Aspergillus fumigatus isolate 40 by oxygen consumption method. Summed up: as §3
Experiment [19] concerns Aspergillus fumigatus. As to the kind of experiment: Antimicrobial activity against Aspergillus fumigatus isolate 2 by CLSI M38-A2 broth microdilution method. Summed up: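 Posaconazole broth microdilution follows CLSI M38-A2. The MIC is the lowest concentration with no visible growth at 48 h. Candida parapsilosis ATCC 22019 and Candida krusei ATCC 6258 were included as QC strains in every run.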

For experiment [20], the system named is Aspergillus fumigatus. As to the kind of experiment: Antimicrobial activity against Aspergillus fumigatus isolate 31 by CLSI M38-A2 broth microdilution method. Summed up:
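Reference broth microdilution per CLSI M38-A2. MIC read as absence of visible growth at 48 h. C. parapsilosis ATCC 22019 and C. krusei ATCC 6258 QC strains run in each test session.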

Structures are written as SMILES. In brackets after ≈: the same amount, converted by molar mass. A value given as a limit tells only on which side of the number the result lay.

Regarding `CC[C@@H]([C@H](C)O)n1ncn(-c2ccc(N3CCN(c4ccc(OC[C@@H]5CO[C@@](Cn6cncn6)(c6ccc(F)cc6F)C5)cc4)CC3)cc2)c1=O` [POSACONAZOLE], the MIC was 0.125 µg/mL (≈ 0.178 µM) in the experiment on Aspergillus fumigatus [1]; 0.5 µg/mL (≈ 0.713 µM) in the experiment on Aspergillus fumigatus [2]; 0.125 µg/mL (≈ 0.178 µM) with Aspergillus fumigatus [3]; 0.125 µg/mL (≈ 0.178 µM) against Aspergillus fumigatus [4]; at most 0.03 µg/mL with Aspergillus fumigatus [5]; 0.06 µg/mL (≈ 0.0856 µM) against Aspergillus fumigatus [6]. Moreover, the MIC against Aspergillus fumigatus [7] was 2 µg/mL (≈ 2.85 µM); with Aspergillus fumigatus [8], 0.06 µg/mL (≈ 0.0856 µM); in the experiment with Aspergillus fumigatus [9], 0.25 µg/mL (≈ 0.357 µM); with Aspergillus fumigatus [10], 0.25 µg/mL (≈ 0.357 µM); in the experiment with Aspergillus fumigatus [11], 0.25 µg/mL (≈ 0.357 µM); with Aspergillus fumigatus [12], at most 0.03 µg/mL. Besides, the MIC is at most 0.25 µg/mL in the experiment with Aspergillus fumigatus [13]; at least 0.5 µg/mL against Aspergillus fumigatus [14]; at most 0.25 µg/mL in the experiment with Aspergillus fumigatus [15]; at most 0.25 µg/mL in the experiment with Aspergillus fumigatus [16]; at most 0.25 µg/mL in the experiment on Aspergillus fumigatus [17]; at most 0.25 µg/mL against Aspergillus fumigatus [18]. Also, the values for the MIC against Aspergillus fumigatus [19] and in the experiment on Aspergillus fumigatus [20] were 0.5 µg/mL (≈ 0.713 µM) and 0.125 µg/mL (≈ 0.178 µM), respectively.
